Among the data in ChEMBL document CHEMBL3046492, “Synthesis, insecticidal, and acaricidal activities of novel 2-aryl-pyrrole derivatives containing ester groups” (2008) are mortality values, retold here.

Common to all, as to type: functional
In assay [1] the test system is Culex pipiens pallens. Briefly: Insecticidal activity against fourth-instar larval stage of Culex pipiens pallens (mosquito) assessed as mortality at 0.25 mg/kg at 25 +/-1 degC after 2 days. Conditions: 48 h. In short, it runs like this: (§1)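 Test solutions were prepared by adding 1 mL of each concentrated dilution to 99 mL water. Bioassays were run at 25 ± 1 °C on laboratory-reared insects.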

Assay [2] has as its system Mythimna separata. Kind of assay: Insecticidal activity against fourth-instar larval stage of Mythimna separata (Oriental armyworm) in compound pretreated corn leaves assessed as mortality at 10 mg/kg at 25 +/-1 degC measured after 2 days.
For assay [3], the system named is Tetranychus cinnabarinus. Briefly: Acaricidal activity against adult Tetranychus cinnabarinus (carmine spider mite) in sieva bean plants assessed as mortality at 200 mg/kg treated for 3 secs measured after 2 days. Conditions: 48 h.
Assay [4] concerns Mythimna separata. Kind of assay: Insecticidal activity against fourth-instar larval stage of Mythimna separata (Oriental armyworm) in compound pretreated corn leaves assessed as mortality at 5 mg/kg at 25 +/-1 degC measured after 2 days.
The subject of assay [5] is Culex pipiens pallens. Briefly: Insecticidal activity against fourth-instar larval stage of Culex pipiens pallens (mosquito) assessed as mortality at 0.10 mg/kg at 25 +/-1 degC after 2 days. The following applies: 48 h. In a few lines: as §1
For assay [6], the system named is Culex pipiens pallens. Briefly: Insecticidal activity against fourth-instar larval stage of Culex pipiens pallens (mosquito) assessed as mortality at 0.50 mg/kg at 25 +/-1 degC after 2 days. The following applies: 48 h. In short, it runs like this:
as §1

Assay [7] relates to Mythimna separata. Briefly: Insecticidal activity against fourth-instar larval stage of Mythimna separata (Oriental armyworm) in compound pretreated corn leaves assessed as mortality at 20 mg/kg at 25 +/-1 degC measured after 2 days.
For assay [8], the system named is Tetranychus cinnabarinus. Kind of assay: Acaricidal activity against adult Tetranychus cinnabarinus (carmine spider mite) in sieva bean plants assessed as mortality at 50 mg/kg treated for 3 secs measured after 2 days. Conditions: 48 h.
For assay [9], the system named is Tetranychus cinnabarinus. Kind of assay: Acaricidal activity against adult Tetranychus cinnabarinus (carmine spider mite) in sieva bean plants assessed as mortality at 100 mg/kg treated for 3 secs measured after 2 days. Conditions: 48 h.

One may read the mortality as the percentage killed. With `CC(=O)OCn1c(-c2ccc(Cl)cc2)c(C#N)c(Br)c1C(F)(F)F`, in the assay with Culex pipiens pallens [1], the mortality at 0.25 mg/kg was 100%. The mortality at 10 mg/kg in the assay on Mythimna separata [2] is 90%. For the same compound, the mortality at 200 mg/kg in the assay on Tetranychus cinnabarinus [3] was determined as 0%. In the assay with Mythimna separata [4], the mortality at 5 mg/kg stood at 0%. Also, the mortality at 0.1 mg/kg in the assay with Culex pipiens pallens [5] was 100%. In the assay on Culex pipiens pallens [6], the mortality at 0.5 mg/kg is 100%. The mortality at 20 mg/kg with Mythimna separata [7] came out at 100%.

`CC(C)C(=O)OCn1c(-c2ccc(Cl)cc2)c(C#N)c(Br)c1C(F)(F)F`: in the assay on Mythimna separata [2], the mortality at 10 mg/kg was found to be 100%. Also, the mortality at 50 mg/kg in the assay on Tetranychus cinnabarinus [8] is 100%. Also, the mortality at 100 mg/kg with Tetranychus cinnabarinus [9] amounted to 100%. The mortality at 200 mg/kg in the assay with Tetranychus cinnabarinus [3] is 100%. Moreover, the mortality at 5 mg/kg in the assay on Mythimna separata [4] is 0%. The mortality at 20 mg/kg in the assay on Mythimna separata [7] turned out to be 100%.

Take `N#Cc1c(Br)c(C(F)(F)F)n(COC(=O)c2ccc(Cl)cc2)c1-c1ccc(Cl)cc1`: the mortality at 0.25 mg/kg in the assay with Culex pipiens pallens [1] came to 20%. Further, the mortality at 10 mg/kg with Mythimna separata [2] was found to be 100%. Besides, in the assay with Tetranychus cinnabarinus [8], the mortality at 50 mg/kg worked out at 100%. The mortality at 100 mg/kg in the assay on Tetranychus cinnabarinus [9] was 100%. Also, the mortality at 200 mg/kg in the assay with Tetranychus cinnabarinus [3] worked out at 100%. Moreover, in the assay with Mythimna separata [4], the mortality at 5 mg/kg was 10%. Moreover, in the assay with Culex pipiens pallens [5], the mortality at 0.1 mg/kg worked out at 10%. Also, in the assay on Culex pipiens pallens [6], the mortality at 0.5 mg/kg came to 100%. In addition, in the assay with Mythimna separata [7], the mortality at 20 mg/kg was determined as 100%.

Turning to `N#Cc1c(Br)c(C(F)(F)F)n(COC(=O)c2ccccc2Cl)c1-c1ccc(Cl)cc1`, the mortality at 0.25 mg/kg with Culex pipiens pallens [1] was 100%. Further, the mortality at 10 mg/kg in the assay with Mythimna separata [2] turned out to be 35%. Besides, the mortality at 50 mg/kg in the assay on Tetranychus cinnabarinus [8] turned out to be 93%. The mortality at 100 mg/kg in the assay with Tetranychus cinnabarinus [9] came out at 95%. Besides, the mortality at 200 mg/kg in the assay on Tetranychus cinnabarinus [3] turned out to be 99%. Moreover, the mortality at 5 mg/kg in the assay with Mythimna separata [4] was found to be 0%. For the same compound, the mortality at 0.1 mg/kg in the assay on Culex pipiens pallens [5] was determined as 100%. The mortality at 0.5 mg/kg with Culex pipiens pallens [6] is 100%. Besides, the mortality at 20 mg/kg in the assay with Mythimna separata [7] worked out at 100%.

On to `Cc1ccc(C(=O)OCn2c(-c3ccc(Cl)cc3)c(C#N)c(Br)c2C(F)(F)F)cc1`, for which the mortality at 0.25 mg/kg in the assay on Culex pipiens pallens [1] came out at 100%. Also, the mortality at 10 mg/kg in the assay with Mythimna separata [2] came out at 100%. Moreover, in the assay on Tetranychus cinnabarinus [8], the mortality at 50 mg/kg turned out to be 100%. Also, in the assay on Tetranychus cinnabarinus [9], the mortality at 100 mg/kg was 100%. The mortality at 200 mg/kg in the assay on Tetranychus cinnabarinus [3] turned out to be 100%. For the same compound, the mortality at 5 mg/kg in the assay with Mythimna separata [4] worked out at 0%. The mortality at 0.1 mg/kg in the assay on Culex pipiens pallens [5] turned out to be 100%. Moreover, the mortality at 0.5 mg/kg with Culex pipiens pallens [6] came to 100%. Further, in the assay on Mythimna separata [7], the mortality at 20 mg/kg is 100%.

With `N#Cc1c(Br)c(C(F)(F)F)n(COC(=O)c2ccccc2N)c1-c1ccc(Cl)cc1`, the mortality at 0.25 mg/kg in the assay with Culex pipiens pallens [1] is 100%. For the same compound, in the assay with Mythimna separata [2], the mortality at 10 mg/kg was determined as 0%. Besides, the mortality at 200 mg/kg in the assay on Tetranychus cinnabarinus [3] turned out to be 0%. Moreover, the mortality at 5 mg/kg in the assay with Mythimna separata [4] came out at 0%. Further, the mortality at 0.1 mg/kg in the assay with Culex pipiens pallens [5] was found to be 100%. The mortality at 0.5 mg/kg in the assay with Culex pipiens pallens [6] stood at 100%. Moreover, the mortality at 20 mg/kg with Mythimna separata [7] turned out to be 10%.

`N#Cc1c(Br)c(C(F)(F)F)n(COC(=O)c2ccc(N)cc2)c1-c1ccc(Cl)cc1`: the mortality at 0.25 mg/kg with Culex pipiens pallens [1] was 10%. The mortality at 10 mg/kg in the assay with Mythimna separata [2] amounted to 0%. Also, in the assay with Tetranychus cinnabarinus [3], the mortality at 200 mg/kg amounted to 0%. For the same compound, in the assay on Mythimna separata [4], the mortality at 5 mg/kg worked out at 0%. Moreover, the mortality at 0.1 mg/kg in the assay with Culex pipiens pallens [5] was 10%. In the assay with Culex pipiens pallens [6], the mortality at 0.5 mg/kg stood at 100%. Besides, the mortality at 20 mg/kg in the assay with Mythimna separata [7] came out at 40%.

As for `COc1cccc(C(=O)OCn2c(-c3ccc(Cl)cc3)c(C#N)c(Br)c2C(F)(F)F)c1`, in the assay with Culex pipiens pallens [1], the mortality at 0.25 mg/kg came to 65%. In the assay on Mythimna separata [2], the mortality at 10 mg/kg was found to be 90%. Further, the mortality at 50 mg/kg in the assay on Tetranychus cinnabarinus [8] turned out to be 50%. For the same compound, the mortality at 100 mg/kg with Tetranychus cinnabarinus [9] was 65%. Also, the mortality at 200 mg/kg in the assay with Tetranychus cinnabarinus [3] came out at 100%. In addition, the mortality at 5 mg/kg in the assay on Mythimna separata [4] worked out at 0%. In addition, in the assay on Culex pipiens pallens [5], the mortality at 0.1 mg/kg worked out at 50%. For the same compound, the mortality at 0.5 mg/kg in the assay on Culex pipiens pallens [6] was determined as 100%. Besides, in the assay on Mythimna separata [7], the mortality at 20 mg/kg was 100%.

For `COc1ccc(C(=O)OCn2c(-c3ccc(Cl)cc3)c(C#N)c(Br)c2C(F)(F)F)cc1`, the mortality at 0.25 mg/kg in the assay with Culex pipiens pallens [1] was determined as 30%. In addition, in the assay on Mythimna separata [2], the mortality at 10 mg/kg amounted to 90%. In the assay with Tetranychus cinnabarinus [3], the mortality at 200 mg/kg came out at 0%. For the same compound, in the assay with Mythimna separata [4], the mortality at 5 mg/kg came out at 0%. For the same compound, the mortality at 0.1 mg/kg in the assay with Culex pipiens pallens [5] came out at 20%. The mortality at 0.5 mg/kg in the assay on Culex pipiens pallens [6] was 70%. Also, in the assay with Mythimna separata [7], the mortality at 20 mg/kg was 100%.

On to `N#Cc1c(Br)c(C(F)(F)F)n(COC(=O)c2ccccc2[N+](=O)[O-])c1-c1ccc(Cl)cc1`, for which the mortality at 0.25 mg/kg with Culex pipiens pallens [1] was determined as 20%. The mortality at 10 mg/kg with Mythimna separata [2] was 100%. In addition, the mortality at 200 mg/kg with Tetranychus cinnabarinus [3] amounted to 0%. In addition, the mortality at 5 mg/kg in the assay with Mythimna separata [4] is 20%. Moreover, the mortality at 0.1 mg/kg in the assay with Culex pipiens pallens [5] amounted to 10%. The mortality at 0.5 mg/kg in the assay on Culex pipiens pallens [6] came out at 100%. In addition, in the assay with Mythimna separata [7], the mortality at 20 mg/kg was 100%.
